Calls of active or inactive are those of the source. No cut-off for these calls is given here.
Columns and labels:
[1] = target: Human immunodeficiency virus type 1 reverse transcriptase (Human immunodeficiency virus 1, UniProt Q72547); assay: Inhibition of wild type HIV1 reverse transcriptase assessed as inhibition of DNA primer extension using [8-3H(N)]-dATP by scintillation proximity assay
Method in brief: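 Biotinylated PPT80 DNA template annealed to DNA PPT primer (50 nM hybrid), preincubated 5 min at 37 °C with inhibitor in 50 mM Tris pH 7.8, 50 mM NaCl, 6 mM MgCl2, 4 μM dCTP/dGTP/dTTP, 0.5 μM [8-3H]-dATP. Purified RT added and reaction run 5 min. Quenched with EDTA plus streptavidin SPA beads. Beads counted after ~8 h settling. Ten-point 3-fold dilutions from 100 μM to 10 nM, DMSO ≤5%. Activity taken relative to uninhibited controls. IC50 from variable-slope sigmoidal fit; triplicate determinations.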

[2] = target: Human immunodeficiency virus type 1 reverse transcriptase (Human immunodeficiency virus 1, UniProt Q72547, K65R); assay: Inhibition of wild type HIV1 reverse transcriptase K65R mutant assessed as inhibition of DNA primer extension using [8-3H(N)]-dATP by scintillation proximity assay
Method in brief: (§1)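 50 nM biotinylated PPT80 template/PPT primer and inhibitor (10-step 3-fold series, 100 μM–10 nM final, DMSO ≤5%) were preincubated 5 min at 37 °C. Buffer: 50 mM Tris pH 7.8, 50 mM NaCl, 6 mM MgCl2, 4 μM dCTP/dGTP/dTTP, 0.5 μM [3H]dATP. RT started the 5-min reaction, stopped with EDTA/streptavidin SPA beads. Counts were normalized to uninhibited controls; IC50 from variable-slope sigmoid fit.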

[3] = tested on: Human immunodeficiency virus type 1 reverse transcriptase (Human immunodeficiency virus 1), Q72547 [K65R]; assay: Inhibition of wild type HIV1 reverse transcriptase K65R mutant assessed as inhibition of DNA primer extension using [8-3H(N)]-dATP by scintillation proximity assay relative to wild type
[4] = target: T1, Geranylgeranyl pyrophosphate synthase (Homo sapiens) (UniProt O95749); assay: Inhibition of human GGPPS at 50 uM
T1 sequence (whole entry): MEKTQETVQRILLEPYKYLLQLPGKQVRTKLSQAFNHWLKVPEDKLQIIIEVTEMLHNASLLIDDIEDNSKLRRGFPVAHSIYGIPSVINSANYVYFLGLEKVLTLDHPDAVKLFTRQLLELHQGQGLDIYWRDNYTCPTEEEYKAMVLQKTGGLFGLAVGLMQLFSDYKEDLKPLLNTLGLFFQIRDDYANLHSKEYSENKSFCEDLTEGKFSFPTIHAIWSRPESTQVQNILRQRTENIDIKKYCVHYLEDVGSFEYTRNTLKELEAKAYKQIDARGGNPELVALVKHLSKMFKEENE

[5] = target: T2, Farnesyl pyrophosphate synthase (Homo sapiens) (UniProt P14324); assay: Inhibition of human FPPS at 50 uM
T2 sequence (whole entry): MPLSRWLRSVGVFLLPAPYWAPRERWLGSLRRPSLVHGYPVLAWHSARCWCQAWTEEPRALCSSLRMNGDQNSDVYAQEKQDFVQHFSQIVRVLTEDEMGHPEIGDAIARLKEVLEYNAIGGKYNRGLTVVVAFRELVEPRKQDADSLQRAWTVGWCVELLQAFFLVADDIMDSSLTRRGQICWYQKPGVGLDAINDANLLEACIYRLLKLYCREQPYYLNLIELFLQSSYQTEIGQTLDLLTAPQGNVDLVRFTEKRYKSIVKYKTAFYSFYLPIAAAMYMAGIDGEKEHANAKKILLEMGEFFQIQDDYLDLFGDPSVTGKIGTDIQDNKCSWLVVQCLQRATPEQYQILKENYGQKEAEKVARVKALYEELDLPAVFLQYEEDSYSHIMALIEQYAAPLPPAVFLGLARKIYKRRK

[6] = tested on: Human immunodeficiency virus type 1 reverse transcriptase (Human immunodeficiency virus 1), Q72547 [M184V]; assay: Inhibition of wild type HIV1 reverse transcriptase M184V mutant assessed as inhibition of DNA primer extension using [8-3H(N)]-dATP by scintillation proximity assay relative to wild type
[7] = target: Human immunodeficiency virus type 1 reverse transcriptase (Human immunodeficiency virus 1, UniProt Q72547, M184V); assay: Inhibition of wild type HIV1 reverse transcriptase M184V mutant assessed as inhibition of DNA primer extension using [8-3H(N)]-dATP by scintillation proximity assay; method in brief: as §1
[8] = target: T1, Geranylgeranyl pyrophosphate synthase (Homo sapiens); assay: Inhibition of human GGPPS at 10 uM
[9] = target: T2, Farnesyl pyrophosphate synthase (Homo sapiens); assay: Inhibition of human FPPS at 10 uM

## CSc1nc2ncnc(NCC(P(=O)(O)O)P(=O)(O)O)c2cc1-c1ccsc1
[1]
  IC50: 8.3 µM

## O=P(O)(O)C(Nc1ncnc2nc(-c3cccs3)ccc12)P(=O)(O)O
[1]
  IC50: 10.4 µM

## O=P(O)(O)C(CNc1ncnc2ncccc12)P(=O)(O)O
[1]
  IC50: > 50 µM

## CSc1ccc2c(NC(P(=O)(O)O)P(=O)(O)O)ncnc2n1
[1]
  IC50: > 50 µM

## CSc1nc2ncnc(NC(P(=O)(O)O)P(=O)(O)O)c2cc1-c1ccc(OC(C)C)cc1
[2]
  IC50: 1.8 µM
[3]
  Ratio IC50: 2.1
[4]
  inhibition: < 10%
[5]
  inhibition: < 10%
[6]
  Ratio IC50: 1.6
[1]
  IC50: 1.8 µM
[7]
  IC50: 1400 nM

## O=P(O)(O)C(CNc1ncnc2ncc(-c3ccsc3)cc12)P(=O)(O)O
[1]
  IC50: 9 µM

## O=P(O)(O)C(Nc1ncnc2ncccc12)P(=O)(O)O
[1]
  IC50: > 50 µM

## COc1cccc(-c2cnc3ncnc(NCC(P(=O)(O)O)P(=O)(O)O)c3c2)c1
[1]
  IC50: 20 µM

## CSc1nc2ncnc(NCC(P(=O)(O)O)P(=O)(O)O)c2cc1-c1ccc(OC(C)C)cc1
[1]
  IC50: 7.1 µM

## COc1cccc(-c2cc3c(NCC(P(=O)(O)O)P(=O)(O)O)ncnc3nc2SC)c1
[2]
  IC50: 3.3 µM
[3]
  Ratio IC50: 2.1
[8]
  inhibition: inactive
[6]
  Ratio IC50: 2.7
[9]
  inhibition: 75%
[1]
  IC50: 2.4 µM
[7]
  IC50: 4200 nM

## CSc1nc2ncnc(NCC(P(=O)(O)O)P(=O)(O)O)c2cc1-c1ccccc1
[2]
  IC50: 5.2 µM
[3]
  Ratio IC50: 3.4
[8]
  inhibition: inactive
[6]
  Ratio IC50: 0.4
[9]
  inhibition: 75%
[1]
  IC50: 1.1 µM
[7]
  IC50: 600 nM

## CC(C)Oc1ccc(-c2cnc3ncnc(NC(P(=O)(O)O)P(=O)(O)O)c3c2)cc1
[1]
  IC50: 10 µM

## O=C(O)C(=NNc1ccc(Cl)cc1)C(=O)O
[1]
  IC50: 1.5 µM
